# Data reported in ChEMBL document CHEMBL1629614, “Inhibition of methionyl-tRNA synthetase by REP8839 and effects of resistance mutations on enzyme activity” (Antimicrob Agents Chemother, 2009).
# Legend:
# [1] = compound: C=C(F)c1sc(CNCCCNc2cc(=O)c3ccccc3[nH]2)c(C)c1Br; assay: Activity of Haemophilus influenzae MetRS by ATP:PPi exchange assay in presence of ATP
# [2] = compound: C=C(F)c1sc(CNCCCNc2cc(=O)c3ccccc3[nH]2)c(C)c1Br; assay: Activity of Haemophilus influenzae MetRS by ATP:PPi exchange assay in presence of methionine
# [3] = compound: C=C(F)c1sc(CNCCCNc2cc(=O)c3ccccc3[nH]2)c(C)c1Br; assay: Activity of Staphylococcus aureus MetRS L213W mutant by ATP:PPi exchange assay in presence of ATP
# How it was run: (§1)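 Purified S. aureus MetRS (wild type or mutant; E. coli-expressed, ammonium sulfate cut, anion exchange) at 30 nM. ATP:PPi exchange at 30°C in 100 mM Tris-HCl pH 8.0, 5–10 mM Mg acetate, 80 mM KCl, 2.5 mM DTT, [32P]PPi plus cold PPi equal to ATP. Quenched with EDTA over 1–10 min, PEI-cellulose TLC, phosphorimager. Initial velocities versus varied ATP or methionine fit to Michaelis-Menten.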
# [4] = compound: C=C(F)c1sc(CNCCCNc2cc(=O)c3ccccc3[nH]2)c(C)c1Br; assay: Ratio of Kcat to Km for Staphylococcus aureus MetRS L213W mutant in presence of ATP
# How it was run: (§2)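 Purified recombinant S. aureus MetRS (30 nM) was assayed by ATP:PPi exchange at 30°C in Tris pH 8.0 with Mg acetate, KCl and DTT. [32P]PPi was matched to ATP, and ATP or methionine was varied. Time points from 1 to 10 min were quenched with EDTA, separated by PEI-cellulose TLC and read by phosphorimager. Initial rates were fitted to Michaelis-Menten.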
# [5] = compound: C=C(F)c1sc(CNCCCNc2cc(=O)c3ccccc3[nH]2)c(C)c1Br; assay: Activity of Staphylococcus aureus MetRS L213W mutant by ATP:PPi exchange assay in presence of methionine; how it was run: as §1
# [6] = compound: C=C(F)c1sc(CNCCCNc2cc(=O)c3ccccc3[nH]2)c(C)c1Br; assay: Ratio of Kcat to Km for Staphylococcus aureus MetRS L213W mutant in presence of tRNA
# How it was run: (§3)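 Purified recombinant S. aureus MetRS was assayed by tRNA aminoacylation at 30°C for 1 to 7.5 min to obtain initial rates. Buffer was Tris pH 8.0 with Mg acetate, 2.5 mM ATP, KCl, DTT, BSA, [3H]methionine and crude E. coli tRNA. Reactions were EDTA-stopped, and charged tRNA was read by scintillation proximity with polylysine beads at pH 2.0.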
# [7] = compound: C=C(F)c1sc(CNCCCNc2cc(=O)c3ccccc3[nH]2)c(C)c1Br; assay: Ratio of Kcat to Km for Staphylococcus aureus MetRS L213W mutant in presence of methionine; how it was run: as §2
# [8] = compound: C=C(F)c1sc(CNCCCNc2cc(=O)c3ccccc3[nH]2)c(C)c1Br; assay: Activity of streptococcus aureus MetRS L213W mutant by scintillation proximity assay in presence of tRNA; settings: Staphylococcus aureus
# [9] = compound: C=C(F)c1sc(CNCCCNc2cc(=O)c3ccccc3[nH]2)c(C)c1Br; assay: Activity of Staphylococcus aureus MetRS I57N mutant by ATP:PPi exchange assay in presence of methionine; how it was run: as §1
# [10] = compound: C=C(F)c1sc(CNCCCNc2cc(=O)c3ccccc3[nH]2)c(C)c1Br; assay: Ratio of Kcat to Km for Staphylococcus aureus MetRS I57N mutant in presence of ATP; how it was run: as §2
# [11] = compound: C=C(F)c1sc(CNCCCNc2cc(=O)c3ccccc3[nH]2)c(C)c1Br; assay: Ratio of Kcat to Km for Staphylococcus aureus MetRS I57N mutant in presence of tRNA; how it was run: as §3
# [12] = compound: C=C(F)c1sc(CNCCCNc2cc(=O)c3ccccc3[nH]2)c(C)c1Br; assay: Activity of streptococcus aureus MetRS I57N mutant by scintillation proximity assay in presence of tRNA; settings: Staphylococcus aureus
# [13] = compound: C=C(F)c1sc(CNCCCNc2cc(=O)c3ccccc3[nH]2)c(C)c1Br; assay: Ratio of Kcat to Km for Staphylococcus aureus MetRS I57N mutant in presence of methionine; how it was run: as §2
# [14] = compound: C=C(F)c1sc(CNCCCNc2cc(=O)c3ccccc3[nH]2)c(C)c1Br; assay: Activity of Staphylococcus aureus MetRS I57N mutant by ATP:PPi exchange assay in presence of ATP; how it was run: as §1
protein,measurement,setting,value
"Methionine--tRNA ligase (Haemophilus influenzae (strain ATCC 51907 / DSM 11121 / KW20 / Rd)), P43828 (protein) MTTQPRKILVTCALPYANGAIHLGHMLEHIQADIWVRFQRMRGNKIHFVCADDAHGTPIMLNADKLGITPEELIAKAKADHIRDFAGFNISFDNYHSTHSEENKQLTAEIYNKLKANGFIKSKVISQLFDPEKNMFLPDRFVKGTCPKCKAEDQYGDNCEVCASTYSPMDLINPRSAVSGTTPIVKESEHFFFDLPAFEGMLKEWTRSGSLQSEIANKMQEWFESDLQQWDISRDAPYFGFEIPGAKDKFFYVWLDAPIGYMASFKNLCNREGIDFNEFWAEGSDAELYHFIGKDIVYFHSLFWPAMLEGSGYRKPTNVFAHGYVTVDGAKMSKSRGTFIQASTYLNHIDPECLRYYYAAKLNDRIEDLDFNLEDFVQRVNTDIVNKLVNLASRNAGFIAKRFEGKLADKLEDKSLFAEFTAQAEQIAAYYESREYNKTIREIMALTDKANKYIDEKAPWVIAKEEGKEAELQAVCSMGIELFRVLMSYLKPVLPKLAERAETFLQAELRWDNIHQPLLGHTLAPFKALFSRLEKKQIDAVVEETKALFAAANKAAEKTEAKPTALSAVEPIAETITIDDFAKLDMRVAKVLKCEAVPESNKLLRFELDLGDHTRQVFSGIKAAYNKPEELEGRFVIMVANLAPRKMKFGVSEGMILSAGTGGSDLFLLSADSGVTAGMQVK",Km,[1],1200 µM
same,Km,[2],250 µM
"Methionine--tRNA ligase (Staphylococcus aureus subsp. aureus MW2), Q8NY00 L213W (protein) MAKETFYITTPIYYPSGNLHIGHAYSTVAGDVIARYKRMQGYDVRYLTGTDEHGQKIQEKAQKAGKTEIEYLDEMIAGIKQLWAKLEISNDDFIRTTEERHKHVVEQVFERLLKQGDIYLGEYEGWYSVPDETYYTESQLVDPQYENGKIIGGKSPDSGHEVELVKEESYFFNISKYTDRLLEFYDQNPDFIQPPSRKNEMINNFIKPGLADWAVSRTSFNWGVHVPSNPKHVVYVWIDALVNYISALGYLSDDESLFNKYWPADIHLMAKEIVRFHSIIWPILLMALDLPLPKKVFAHGWILMKDGKMSKSKGNVVDPNILIDRYGLDATRYYLMRELPFGSDGVFTPEAFVERTNFDLANDLGNLVNRTISMVNKYFDGELPAYQGPLHELDEEMEAMALETVKSYTESMESLQFSVALSTVWKFISRTNKYIDETTPWVLAKDDSQKDMLGNVMAHLVENIRYAAVLLRPFLTHAPKEIFEQLNINNPQFMEFSSLEQYGVLTESIMVTGQPKPIFPRLDSEAEIAYIKESMQPPATEEEKEEIPSKPQIDIKDFDKVEIKAATIINAEHVKKSDKLLKIQVDLDSEQRQIVSGIAKFYTPDDIIGKKVAVVTNLKPAKLMGQKSEGMILSAEKDGVLTLVSLPSAIPNGAVIK",Km,[3],595 µM
same,kcat/Km,[4],17000 M⁻¹ s⁻¹
same,Km,[5],100 µM
same,kcat,[5],10 s⁻¹
same,kcat/Km,[6],320000 M⁻¹ s⁻¹
same,kcat/Km,[7],100000 M⁻¹ s⁻¹
same,Km,[8],1.7 µM
same,kcat,[8],0.54 s⁻¹
"Methionine--tRNA ligase (Staphylococcus aureus subsp. aureus MW2), Q8NY00 I57N (protein) MAKETFYITTPIYYPSGNLHIGHAYSTVAGDVIARYKRMQGYDVRYLTGTDEHGQKNQEKAQKAGKTEIEYLDEMIAGIKQLWAKLEISNDDFIRTTEERHKHVVEQVFERLLKQGDIYLGEYEGWYSVPDETYYTESQLVDPQYENGKIIGGKSPDSGHEVELVKEESYFFNISKYTDRLLEFYDQNPDFIQPPSRKNEMINNFIKPGLADLAVSRTSFNWGVHVPSNPKHVVYVWIDALVNYISALGYLSDDESLFNKYWPADIHLMAKEIVRFHSIIWPILLMALDLPLPKKVFAHGWILMKDGKMSKSKGNVVDPNILIDRYGLDATRYYLMRELPFGSDGVFTPEAFVERTNFDLANDLGNLVNRTISMVNKYFDGELPAYQGPLHELDEEMEAMALETVKSYTESMESLQFSVALSTVWKFISRTNKYIDETTPWVLAKDDSQKDMLGNVMAHLVENIRYAAVLLRPFLTHAPKEIFEQLNINNPQFMEFSSLEQYGVLTESIMVTGQPKPIFPRLDSEAEIAYIKESMQPPATEEEKEEIPSKPQIDIKDFDKVEIKAATIINAEHVKKSDKLLKIQVDLDSEQRQIVSGIAKFYTPDDIIGKKVAVVTNLKPAKLMGQKSEGMILSAEKDGVLTLVSLPSAIPNGAVIK",Km,[9],25 µM
same,kcat,[9],14 s⁻¹
same,kcat/Km,[10],17000 M⁻¹ s⁻¹
same,kcat/Km,[11],25000 M⁻¹ s⁻¹
same,Km,[12],0.93 µM
same,kcat,[12],0.023 s⁻¹
same,kcat/Km,[13],560000 M⁻¹ s⁻¹
same,Km,[14],820 µM
